Source: ChEMBL document CHEMBL4706672 (J Med Chem, 2021)
Active and inactive are the calls of the source. The calls are words filed in the database; no cut-off is given here.

Key:
[1] = molecular target: T1, Protein cereblon/Signal transducer and activator of transcription 3 (Homo sapiens, UniProt P40763+Q96SW2); experiment: Protac activity at CRBN/STAT3 in human BxPC-3 cells assessed as decrease in STAT3 expression level at 5 uM after 16 hrs by western blot analysis; assay type: cell-based
Procedure, shortened: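 BxPC-3 cells seeded at 500 × 10^3 per well in 6-well plates, treated 16 h. Sonication lysis at 4 °C in Tris/NaCl/Triton/SDS buffer pH 7.4 with protease and phosphatase inhibitors, BCA protein assay, SDS-PAGE, PVDF transfer. Probed for STAT3, pSTAT3 and NQO1 with GAPDH loading control; fluorescent secondary detection.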

[2] = molecular target: Protein cereblon/SET domain-containing protein 4 (Homo sapiens) (UniProt Q96SW2+Q9NVD3); experiment: Protac activity at CRBN/SETD4 in human BxPC-3 cells assessed as SETD4 degradation incubated for 16 hrs by proteomic analysis; assay type: cell-based
Procedure, shortened: (§1)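 TMT 10plex proteomics. […] Samples (75 μg) were reduced with DTT, alkylated with 2-chloroacetamide, acetone-precipitated, trypsin-digested overnight at 37 °C and TMT-labeled for LC-MS/MS relative quantitation.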

[3] = molecular target: Protein cereblon/Adhesion G-protein coupled receptor G1 (Homo sapiens) (UniProt Q96SW2+Q9Y653); experiment: Protac activity at CRBN/ADGRG1 in human BxPC-3 cells assessed as ADGRG1 degradation incubated for 16 hrs by proteomic analysis; assay type: cell-based; procedure, shortened: as §1
BXPC-3 [4] = experiment: Reduction in NQO1 expression in human BxPC-3 cells at 2 to 6 uM incubated for 16 hrs in presence of protein synthesis inhibitor cycloheximide by western blot analysis; details: dose 2-6 µM
[5] = molecular target: T2, Protein cereblon/E3 ubiquitin-protein ligase ZFP91 (Homo sapiens, UniProt Q96SW2+Q96JP5); experiment: Protac activity at CRBN/ZFP91 in human BxPC-3 cells assessed as induction of ZF91 degradation incubated for 4 hrs by western blot analysis; assay type: cell-based
Procedure, shortened: (§2)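 BxPC-3 cells treated for 4, 16 or 24 h across a concentration series. ZFP91 immunoblotted against GAPDH; bands quantified by densitometry, DC50 calculated from dose-response curves of the densitometry.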
Target sequence in this assay (Q96JP5 2-570 partner limits assumed): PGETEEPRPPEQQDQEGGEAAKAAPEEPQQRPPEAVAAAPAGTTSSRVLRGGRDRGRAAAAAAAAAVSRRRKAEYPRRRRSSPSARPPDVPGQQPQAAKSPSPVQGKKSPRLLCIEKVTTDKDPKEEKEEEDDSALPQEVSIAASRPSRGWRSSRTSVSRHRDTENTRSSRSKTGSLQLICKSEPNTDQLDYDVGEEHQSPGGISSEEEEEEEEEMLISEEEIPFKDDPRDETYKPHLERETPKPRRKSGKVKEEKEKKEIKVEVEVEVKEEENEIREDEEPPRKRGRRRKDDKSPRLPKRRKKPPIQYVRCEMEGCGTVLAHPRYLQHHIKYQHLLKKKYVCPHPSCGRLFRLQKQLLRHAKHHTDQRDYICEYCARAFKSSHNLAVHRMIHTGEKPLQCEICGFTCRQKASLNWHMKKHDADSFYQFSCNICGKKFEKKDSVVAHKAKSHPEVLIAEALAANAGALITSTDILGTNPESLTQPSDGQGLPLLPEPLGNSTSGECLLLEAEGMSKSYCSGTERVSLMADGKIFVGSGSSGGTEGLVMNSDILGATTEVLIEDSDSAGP
Target sequence in this assay (Q96SW2 whole entry): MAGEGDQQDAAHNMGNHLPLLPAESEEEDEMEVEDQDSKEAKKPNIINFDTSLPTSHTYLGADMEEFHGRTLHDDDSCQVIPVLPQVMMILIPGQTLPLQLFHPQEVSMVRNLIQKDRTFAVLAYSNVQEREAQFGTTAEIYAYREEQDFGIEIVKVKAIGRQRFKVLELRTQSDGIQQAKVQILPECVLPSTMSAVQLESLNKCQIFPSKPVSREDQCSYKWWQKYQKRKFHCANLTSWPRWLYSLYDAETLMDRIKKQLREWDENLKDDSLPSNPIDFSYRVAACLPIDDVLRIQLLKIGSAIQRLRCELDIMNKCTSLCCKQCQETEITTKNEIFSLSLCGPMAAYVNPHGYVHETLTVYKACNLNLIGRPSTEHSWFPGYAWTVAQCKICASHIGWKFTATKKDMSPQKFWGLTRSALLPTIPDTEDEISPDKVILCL

[6] = Upregulation of ZNF430 protein levels human BxPC-3 cells incubated for 16 hrs by proteomic analysis; assay type: functional
Procedure, shortened: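 BxPC-3 cells exposed to compound (2 μM) or DMSO control for 16 h, then lysed in RIPA buffer at 4 °C. Protein quantified by BCA; 75 μg per sample. TMT 10plex labeling: DTT reduction (1 h, 55 °C), 2-chloroacetamide alkylation (30 min, RT), acetone precipitation, overnight trypsin digestion at 37 °C, then LC-tandem MS relative quantitation. Control and treated samples run in triplicate.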

[7] = molecular target: Protein cereblon/Small EDRK-rich factor 2 (Homo sapiens) (UniProt Q96SW2+P84101); experiment: Protac activity at CRBN/SERF2 in human BxPC-3 cells assessed as SERF2 degradation incubated for 16 hrs by proteomic analysis; assay type: cell-based; procedure, shortened: as §1
Sequence of Protein cereblon/Small EDRK-rich factor 2 (Homo sapiens) (P84101 whole entry, looked up): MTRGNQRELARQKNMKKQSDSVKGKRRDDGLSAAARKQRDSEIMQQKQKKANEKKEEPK
Sequence of Protein cereblon/Small EDRK-rich factor 2 (Homo sapiens) (Q96SW2 whole entry, looked up): as the sequence (Q96SW2 whole entry) above

[8] = Selectivity index, ratio of IC50 for antiproliferative activity against human HEK293 cell by MTT assay to IC50 for inhibition of IL-6 induced STAT3 transcription in human HEK293 cells
Procedure, shortened: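 HEK-293 cells carrying an SIE-luc2P STAT3 reporter, seeded 10,000/well, stimulated with IL6 at 100 ng/ml for 24 h, then given compound for 24 h; luciferase reagent added and luminescence read after 5 min. A parallel 24 h MTT assay was run in the same cells. Mean ± SD of three independent experiments.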

BXPC-3 [9] = experiment: Antiproliferative activity against ZFP91 knockdown human BxPC-3 cells assessed as reduction in cell viability incubated for 48 hrs by MTT assay; assay type: functional, cell-based; details: BXPC-3, 48 h
Procedure, shortened: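 BxPC-3 cells were transfected with ZFP91 siRNA or scrambled control siRNA using Lipofectamine RNAiMAX in Opti-MEM, 5 pmol siRNA per complex. Compound was added together with the siRNA complex.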

BXPC-3 [10] = experiment: Reduction in NQO1 expression in human BxPC-3 cells at 2 to 6 uM incubated for 12 hrs in presence of proteasome inhibitor MG132 by western blot analysis; assay type: functional, cell-based; details: dose 2-6 µM
Procedure, shortened: (§3)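 Immunoblot of BxPC-3 cells given a 2 h pretreatment with MG132 at 10 μM, then test agent for 12 h. Cell lysis, BCA assay, SDS-PAGE/PVDF, probed for STAT3, pSTAT3 and NQO1 with GAPDH as reference.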

[11] = molecular target: Protein cereblon/45 kDa calcium-binding protein (Homo sapiens) (UniProt Q96SW2+Q9BRK5); experiment: Protac activity at CRBN/SDF4 in human BxPC-3 cells assessed as SDF4 degradation incubated for 16 hrs by proteomic analysis; assay type: cell-based; procedure, shortened: as §1
Sequence of Protein cereblon/45 kDa calcium-binding protein (Homo sapiens) (Q96SW2 whole entry, looked up): as the sequence (Q96SW2 whole entry) above
Sequence of Protein cereblon/45 kDa calcium-binding protein (Homo sapiens) (Q9BRK5 whole entry, looked up): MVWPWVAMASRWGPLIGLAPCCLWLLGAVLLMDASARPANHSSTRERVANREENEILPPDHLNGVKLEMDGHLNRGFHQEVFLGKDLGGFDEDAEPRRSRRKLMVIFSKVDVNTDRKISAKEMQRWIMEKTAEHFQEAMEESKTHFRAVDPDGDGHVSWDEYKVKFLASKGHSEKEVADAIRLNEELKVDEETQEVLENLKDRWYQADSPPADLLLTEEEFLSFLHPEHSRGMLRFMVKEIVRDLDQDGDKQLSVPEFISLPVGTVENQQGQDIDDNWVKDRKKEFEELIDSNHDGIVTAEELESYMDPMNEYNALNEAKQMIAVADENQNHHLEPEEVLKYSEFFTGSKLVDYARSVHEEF

[12] = molecular target: T2, Protein cereblon/E3 ubiquitin-protein ligase ZFP91; experiment: Protac activity at CRBN/ZFP91 in human BxPC-3 cells assessed as ZFP91 degradation incubated for 16 hrs by proteomic analysis; assay type: cell-based
Procedure, shortened: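 BxPC-3 cells exposed 16 h in triplicate (control, PROTAC) or duplicate (other arms); lysed in RIPA at 4 °C, 75 μg protein per sample. Reduced with DTT (1 h, 55 °C), alkylated with 2-chloroacetamide, acetone-precipitated, trypsin-digested overnight at 37 °C, TMT 10plex labelled, relative quantitation by LC-tandem MS.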
Target sequence in this assay (Q96JP5 2-570 partner limits assumed): as the sequence (Q96JP5 2-570 partner limits assumed) above
Target sequence in this assay (Q96SW2 whole entry): as the sequence (Q96SW2 whole entry) above

[13] = molecular target: Protein cereblon/DNA polymerase delta subunit 4 (Homo sapiens) (UniProt Q9HCU8+Q96SW2); experiment: Protac activity at CRBN/POLD4 in human BxPC-3 cells assessed as POLD4 degradation incubated for 16 hrs by proteomic analysis; assay type: cell-based; procedure, shortened: as §1
Sequence of Protein cereblon/DNA polymerase delta subunit 4 (Homo sapiens) (Q96SW2 whole entry, looked up, the tested form may be a part): as the sequence (Q96SW2 whole entry) above
Sequence of Protein cereblon/DNA polymerase delta subunit 4 (Homo sapiens) (Q9HCU8 whole entry, looked up, the tested form may be a part): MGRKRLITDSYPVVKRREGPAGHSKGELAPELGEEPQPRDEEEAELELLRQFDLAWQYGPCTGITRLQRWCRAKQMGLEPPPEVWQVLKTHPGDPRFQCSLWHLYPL

[14] = molecular target: Protein cereblon/Cold shock domain-containing protein E1 (Homo sapiens) (UniProt Q96SW2+O75534); experiment: Protac activity at CRBN/CSDE1 in human BxPC-3 cells assessed as CSDE1 degradation incubated for 16 hrs by proteomic analysis; assay type: cell-based; procedure, shortened: as §1
[15] = molecular target: T1, Protein cereblon/Signal transducer and activator of transcription 3; experiment: Protac activity at CRBN/STAT3 in human BxPC-3 cells assessed as decrease in STAT3 expression level at 2 to 6 uM incubated for 12 hrs in presence of proteasome inhibitor MG132 by western blot analysis; assay type: cell-based; details: dose 2-6 µM; procedure, shortened: as §3
[16] = molecular target: Protein cereblon/Protein LTV1 homolog (Homo sapiens) (UniProt Q96SW2+Q96GA3); experiment: Protac activity at CRBN/LTV1 in human BxPC-3 cells assessed as LTV1 degradation incubated for 16 hrs by proteomic analysis; assay type: cell-based; procedure, shortened: as §1
[17] = molecular target: T2, Protein cereblon/E3 ubiquitin-protein ligase ZFP91; experiment: Protac activity at CRBN/ZFP91 in human BxPC-3 cells assessed as induction of ZF91 degradation incubated for 16 hrs by western blot analysis; assay type: cell-based; procedure, shortened: as §2
[18] = molecular target: Protein cereblon/Desmoplakin (Homo sapiens) (UniProt Q96SW2+P15924); experiment: Protac activity at CRBN/DSP in human BxPC-3 cells assessed as DSP degradation incubated for 16 hrs by proteomic analysis; assay type: cell-based; procedure, shortened: as §1
MIA PaCa-2 = experiment: Antiproliferative activity against human MIA PaCa-2 cells assessed as reduction in cell viability incubated for 3 days by MTT assay; assay type: functional, cell-based; details: MIA PaCa-2, 72 h
Procedure, shortened: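 MTT assay. Cells were seeded at 3000–6000/well and incubated overnight, then exposed to compound or DMSO vehicle for 3 days in RPMI-1640 or DMEM with 10% FBS at 37 °C, 5% CO2. MTT (3 mg/ml) was added for 3 h at 37 °C, formazan was dissolved in DMSO and absorbance read at 570 nm. IC50 from three independent experiments, mean ± SD.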

T1 sequence (P40763 2-770 limits assumed): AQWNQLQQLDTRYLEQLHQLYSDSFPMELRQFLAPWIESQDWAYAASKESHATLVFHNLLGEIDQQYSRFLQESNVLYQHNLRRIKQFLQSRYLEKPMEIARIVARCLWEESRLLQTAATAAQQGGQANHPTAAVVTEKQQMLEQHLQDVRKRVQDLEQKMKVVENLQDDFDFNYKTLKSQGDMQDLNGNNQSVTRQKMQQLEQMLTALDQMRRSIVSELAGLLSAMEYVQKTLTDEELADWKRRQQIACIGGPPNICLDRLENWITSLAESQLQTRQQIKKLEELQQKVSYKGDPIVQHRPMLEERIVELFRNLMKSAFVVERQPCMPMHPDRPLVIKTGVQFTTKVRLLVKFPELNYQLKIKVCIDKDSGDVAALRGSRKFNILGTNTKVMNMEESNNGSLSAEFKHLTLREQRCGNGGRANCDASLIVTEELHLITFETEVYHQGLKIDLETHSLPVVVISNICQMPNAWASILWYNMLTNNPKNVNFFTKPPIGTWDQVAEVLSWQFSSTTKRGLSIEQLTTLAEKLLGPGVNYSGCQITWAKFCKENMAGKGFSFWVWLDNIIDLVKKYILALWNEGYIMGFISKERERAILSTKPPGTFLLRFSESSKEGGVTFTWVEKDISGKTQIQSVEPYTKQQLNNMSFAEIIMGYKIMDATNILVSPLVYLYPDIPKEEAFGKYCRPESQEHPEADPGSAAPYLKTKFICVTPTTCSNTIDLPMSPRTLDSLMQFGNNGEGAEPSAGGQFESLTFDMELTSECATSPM
T1 sequence (Q96SW2 whole entry partner): as the sequence (Q96SW2 whole entry) above

**Q.** Which Activity [1] does the source give for `O=C1CCC(N2C(=O)c3cccc(NCCCCCC4CCN(CCNC(=O)c5cc6c(o5)C(=O)c5ccccc5C6=O)CC4)c3C2=O)C(=O)N1` (centres undefined) here?
**A.** Active

**Q.** What about the log2FC [2] of the same compound?
**A.** -0.86

**Q.** What about the log2FC [3] of the same compound?
**A.** -0.69

**Q.** What about the Activity (BXPC-3 [4]) of the same compound?
**A.** inactive

**Q.** And the Activity [5]?
**A.** inactive

**Q.** And the log2FC [6]?
**A.** 0.77

**Q.** And the log2FC [7]?
**A.** -0.61

**Q.** And the “Ratio IC50” value [8]?
**A.** 7

**Q.** And the IC50 (BXPC-3 [9])?
**A.** 2100 nM

**Q.** What about the Activity (BXPC-3 [10]) of the same compound?
**A.** Active

**Q.** What about the log2FC [11] of the same compound?
**A.** -0.67

**Q.** And the log2FC [12]?
**A.** -0.62

**Q.** What about the log2FC [13] of the same compound?
**A.** -0.61

**Q.** What about the log2FC [14] of the same compound?
**A.** -0.75

**Q.** What about the Activity [15] of the same compound?
**A.** Active

**Q.** And the log2FC [16]?
**A.** -0.69

**Q.** And the DC50 [17]?
**A.** 80 nM

**Q.** What about the log2FC [18] of the same compound?
**A.** -0.7

**Q.** What about the IC50 (MIA PaCa-2) of the same compound?
**A.** 1000 nM
